# Experimental data: ChEMBL document CHEMBL3352261, “Discovery of inhibitors of the mitotic kinase TTK based on N-(3-(3-sulfamoylphenyl)-1H-indazol-5-yl)-acetamides and carboxamides” (Bioorg Med Chem, 2014)
# Calls of active or inactive are those of the source. No cut-off for these calls is given here.
# Key:
# [1] = target: T1, Dual specificity protein kinase TTK (Homo sapiens, UniProt P33981); test: Inhibition of GST-fused full length human TTK compound pre-incubated for 15 mins prior ATP addition by MBP-based assay
# T1 sequence (P33981 whole entry): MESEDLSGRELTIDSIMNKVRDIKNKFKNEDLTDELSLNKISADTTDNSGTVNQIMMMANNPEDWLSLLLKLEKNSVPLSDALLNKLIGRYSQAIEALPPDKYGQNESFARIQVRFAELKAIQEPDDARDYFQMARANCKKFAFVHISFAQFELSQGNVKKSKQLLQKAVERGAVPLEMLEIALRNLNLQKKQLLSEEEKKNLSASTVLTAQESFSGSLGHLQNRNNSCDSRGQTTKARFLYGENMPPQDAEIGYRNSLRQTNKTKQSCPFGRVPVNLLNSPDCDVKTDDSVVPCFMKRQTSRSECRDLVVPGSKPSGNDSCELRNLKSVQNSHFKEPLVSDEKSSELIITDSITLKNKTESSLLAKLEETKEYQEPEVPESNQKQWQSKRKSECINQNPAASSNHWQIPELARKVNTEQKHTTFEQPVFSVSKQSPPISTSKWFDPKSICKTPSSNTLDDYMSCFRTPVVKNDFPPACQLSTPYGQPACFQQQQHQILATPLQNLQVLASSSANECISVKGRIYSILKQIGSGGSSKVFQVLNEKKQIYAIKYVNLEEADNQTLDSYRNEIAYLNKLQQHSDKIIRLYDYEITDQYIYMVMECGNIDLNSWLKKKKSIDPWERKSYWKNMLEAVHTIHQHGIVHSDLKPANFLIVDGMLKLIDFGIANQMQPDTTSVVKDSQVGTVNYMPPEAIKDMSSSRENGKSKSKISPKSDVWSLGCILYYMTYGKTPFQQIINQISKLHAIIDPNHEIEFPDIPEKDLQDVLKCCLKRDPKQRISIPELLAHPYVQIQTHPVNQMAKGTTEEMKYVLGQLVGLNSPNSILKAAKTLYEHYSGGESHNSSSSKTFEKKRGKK
# [2] = target: T1, Dual specificity protein kinase TTK; test: Inhibition of SUMO-tagged human TTK (1-275 residues) compound pre-incubated for 15 mins prior ATP addition by MBP-based assay
# [3] = Antitumor activity against human HCT116 cells xenografted in SCID mouse assessed as tumor growth inhibition at 15 mg/kg, ip qd for 5 days; assay type: functional; conditions: HCT-116, ip, 120 h, route intraperitoneal, read-out: TGI
# Summary of the method: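 HCT116 xenografts were grown in mice and dosed by the intraperitoneal route once daily. Tumor volume was tracked and compared with a negative-control arm, and the result was expressed as percent tumor growth inhibition. Body weight was monitored across all arms.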
# [4] = target: T2, Serine/threonine-protein kinase PLK4 (Homo sapiens, UniProt O00444); test: Inhibition of GST-tagged human PLK4 (1-391 residues) phosphorylation by ELISA
# T2 sequence (O00444 whole entry): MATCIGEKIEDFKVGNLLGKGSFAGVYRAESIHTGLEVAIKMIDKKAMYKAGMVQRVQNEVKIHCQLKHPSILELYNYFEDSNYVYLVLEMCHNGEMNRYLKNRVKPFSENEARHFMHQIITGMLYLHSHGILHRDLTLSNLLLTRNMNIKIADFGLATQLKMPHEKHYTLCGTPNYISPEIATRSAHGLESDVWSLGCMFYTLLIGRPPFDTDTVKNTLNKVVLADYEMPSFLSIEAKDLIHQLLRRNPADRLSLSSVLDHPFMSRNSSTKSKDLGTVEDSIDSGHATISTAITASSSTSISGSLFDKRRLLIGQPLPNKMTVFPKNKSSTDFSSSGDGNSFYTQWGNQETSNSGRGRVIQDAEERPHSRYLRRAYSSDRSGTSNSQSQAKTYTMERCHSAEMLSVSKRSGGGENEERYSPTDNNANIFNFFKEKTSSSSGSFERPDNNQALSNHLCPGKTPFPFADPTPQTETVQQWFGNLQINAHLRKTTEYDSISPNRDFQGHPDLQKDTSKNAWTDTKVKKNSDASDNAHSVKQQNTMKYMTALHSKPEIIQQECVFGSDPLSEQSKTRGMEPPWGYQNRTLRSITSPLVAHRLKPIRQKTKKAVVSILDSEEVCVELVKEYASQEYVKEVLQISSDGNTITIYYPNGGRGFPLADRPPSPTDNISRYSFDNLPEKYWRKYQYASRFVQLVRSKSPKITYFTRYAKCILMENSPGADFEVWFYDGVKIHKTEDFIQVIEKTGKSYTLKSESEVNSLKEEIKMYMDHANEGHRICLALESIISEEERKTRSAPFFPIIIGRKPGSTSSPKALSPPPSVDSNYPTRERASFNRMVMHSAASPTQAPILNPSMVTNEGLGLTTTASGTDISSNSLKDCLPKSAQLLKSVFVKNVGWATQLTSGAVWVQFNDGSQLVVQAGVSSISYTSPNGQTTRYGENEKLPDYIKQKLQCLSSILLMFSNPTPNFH
# Aurora kinase B = Aurora kinase B (Homo sapiens, UniProt Q96GD4); test: Inhibition of Aurora B (unknown origin) by FRET-based homogenous assay
# [5] = target: Serine/threonine-protein kinase Chk2 (Homo sapiens, UniProt O96017); test: Inhibition of CHK2 (unknown origin) by FRET-based homogenous assay
# Cytochrome P450 2C19 = Cytochrome P450 2C19 (Homo sapiens, UniProt P33261); test: Inhibition of CYP2C19 in supersomes (unknown origin) using MFC as substrate after 30 mins; assay type: ADME
# Cytochrome P450 3A4 [6] = target: T3, Cytochrome P450 3A4 (Homo sapiens, UniProt P08684); test: Inhibition of CYP3A4 in supersomes (unknown origin) using Dibenzylfluorescein as substrate after 10 mins; assay type: ADME
# Cytochrome P450 3A4 [7] = target: T3, Cytochrome P450 3A4; test: Inhibition of CYP3A4 in supersomes (unknown origin) using 7-benzyloxy-4-trifluoromethylcoumarin as substrate after 30 mins; assay type: ADME
# Cytochrome P450 2C9 = Cytochrome P450 2C9 (Homo sapiens, UniProt P11712); test: Inhibition of CYP2C9 in supersomes (unknown origin) using MFC as substrate after 30 mins; assay type: ADME
# Cytochrome P450 1A2 = target: T4, Cytochrome P450 1A2 (Homo sapiens, UniProt P05177); test: Inhibition of CYP1A2 in supersomes (unknown origin) using CEC as substrate after 30 mins; assay type: ADME
# T4 sequence (P05177 whole entry): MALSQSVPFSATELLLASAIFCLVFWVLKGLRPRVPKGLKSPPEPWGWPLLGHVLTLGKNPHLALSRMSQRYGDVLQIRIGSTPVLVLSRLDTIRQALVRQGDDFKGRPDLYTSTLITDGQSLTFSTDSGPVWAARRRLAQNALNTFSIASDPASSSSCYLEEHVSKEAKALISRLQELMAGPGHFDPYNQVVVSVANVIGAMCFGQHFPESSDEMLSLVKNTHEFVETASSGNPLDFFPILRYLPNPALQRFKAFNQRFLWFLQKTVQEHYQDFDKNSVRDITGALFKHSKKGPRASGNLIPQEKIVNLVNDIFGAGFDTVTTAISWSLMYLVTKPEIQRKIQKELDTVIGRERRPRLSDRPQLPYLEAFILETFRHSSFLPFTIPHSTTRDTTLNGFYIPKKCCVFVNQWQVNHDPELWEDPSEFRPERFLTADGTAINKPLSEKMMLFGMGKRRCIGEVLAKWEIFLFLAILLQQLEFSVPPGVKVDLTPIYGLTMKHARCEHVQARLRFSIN
# Cytochrome P450 2D6 = Cytochrome P450 2D6 (Homo sapiens, UniProt P10635); test: Inhibition of CYP2D6 in supersomes (unknown origin) using AMMC as substrate after 30 mins; assay type: ADME
# [8] = Permeability of the compound at pH 7.4 by PAMPA; assay type: ADME; conditions: read-out: permeability
# [9] = Solubility of the compound at pH 7.4; assay type: physicochemical; conditions: buffer
# [10] = Growth inhibition of human HCT116 cells after 5 days by SRB assay; assay type: functional; conditions: HCT-116, 120 h
# [11] = Cell cycle arrest in human HCT116 cells at 500 to 2500 nM after 2 days by flow cytometry; assay type: functional, cell-based; conditions: HCT-116
# [12] = target: Receptor-type tyrosine-protein kinase FLT3 (Homo sapiens) (UniProt P36888); test: Inhibition of FLT3 (unknown origin) by FRET-based homogenous assay
# Sequence of Receptor-type tyrosine-protein kinase FLT3 (Homo sapiens) (P36888 whole entry): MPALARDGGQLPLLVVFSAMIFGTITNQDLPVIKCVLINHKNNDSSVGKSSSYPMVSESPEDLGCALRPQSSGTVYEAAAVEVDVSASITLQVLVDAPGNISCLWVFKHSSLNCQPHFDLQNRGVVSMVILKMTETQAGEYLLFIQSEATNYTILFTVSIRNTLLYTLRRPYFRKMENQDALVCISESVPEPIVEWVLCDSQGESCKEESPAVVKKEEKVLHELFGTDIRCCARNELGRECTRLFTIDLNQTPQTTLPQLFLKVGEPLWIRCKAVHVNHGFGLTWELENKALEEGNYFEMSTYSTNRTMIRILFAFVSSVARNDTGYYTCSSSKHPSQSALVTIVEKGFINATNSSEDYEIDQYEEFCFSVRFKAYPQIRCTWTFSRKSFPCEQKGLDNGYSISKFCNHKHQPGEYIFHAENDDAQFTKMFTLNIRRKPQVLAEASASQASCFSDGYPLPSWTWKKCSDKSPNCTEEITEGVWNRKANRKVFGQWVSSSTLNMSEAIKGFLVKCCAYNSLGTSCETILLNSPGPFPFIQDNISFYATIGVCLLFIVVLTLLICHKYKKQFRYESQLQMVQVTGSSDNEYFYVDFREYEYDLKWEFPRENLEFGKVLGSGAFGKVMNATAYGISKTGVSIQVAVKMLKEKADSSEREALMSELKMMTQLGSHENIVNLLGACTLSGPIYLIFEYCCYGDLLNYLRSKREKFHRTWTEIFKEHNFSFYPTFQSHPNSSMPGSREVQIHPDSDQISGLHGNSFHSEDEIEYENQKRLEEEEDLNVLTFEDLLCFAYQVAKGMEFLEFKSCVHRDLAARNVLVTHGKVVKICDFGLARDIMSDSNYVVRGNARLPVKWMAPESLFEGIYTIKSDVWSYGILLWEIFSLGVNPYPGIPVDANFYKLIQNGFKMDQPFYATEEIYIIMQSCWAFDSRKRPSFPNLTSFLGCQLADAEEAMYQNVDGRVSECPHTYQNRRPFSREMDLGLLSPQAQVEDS
# T3 sequence (P08684 whole entry): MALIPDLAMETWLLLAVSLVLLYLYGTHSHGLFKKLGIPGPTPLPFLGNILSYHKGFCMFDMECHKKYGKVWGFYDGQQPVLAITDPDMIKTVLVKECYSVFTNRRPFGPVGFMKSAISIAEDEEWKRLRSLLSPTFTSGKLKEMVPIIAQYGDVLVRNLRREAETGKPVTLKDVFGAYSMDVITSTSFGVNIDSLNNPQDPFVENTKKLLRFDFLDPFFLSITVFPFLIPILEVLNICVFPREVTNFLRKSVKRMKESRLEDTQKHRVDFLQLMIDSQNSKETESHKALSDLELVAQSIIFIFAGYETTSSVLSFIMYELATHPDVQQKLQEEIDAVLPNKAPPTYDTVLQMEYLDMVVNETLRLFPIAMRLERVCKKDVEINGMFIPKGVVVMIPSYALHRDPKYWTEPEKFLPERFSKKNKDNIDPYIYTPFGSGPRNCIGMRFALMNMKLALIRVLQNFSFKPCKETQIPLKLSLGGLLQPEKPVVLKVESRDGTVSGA
# Sequence of Aurora kinase B (Q96GD4 whole entry): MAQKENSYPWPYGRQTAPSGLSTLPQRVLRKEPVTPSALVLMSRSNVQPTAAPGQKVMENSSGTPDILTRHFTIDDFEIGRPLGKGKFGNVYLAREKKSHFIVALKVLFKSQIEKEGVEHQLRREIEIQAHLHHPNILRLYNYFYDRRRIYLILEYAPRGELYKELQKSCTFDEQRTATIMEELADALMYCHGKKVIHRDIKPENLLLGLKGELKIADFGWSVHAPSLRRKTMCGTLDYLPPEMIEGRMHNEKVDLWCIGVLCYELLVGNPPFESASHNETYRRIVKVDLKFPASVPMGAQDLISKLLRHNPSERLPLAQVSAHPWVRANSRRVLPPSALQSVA
# Sequence of Cytochrome P450 2C9 (P11712 whole entry): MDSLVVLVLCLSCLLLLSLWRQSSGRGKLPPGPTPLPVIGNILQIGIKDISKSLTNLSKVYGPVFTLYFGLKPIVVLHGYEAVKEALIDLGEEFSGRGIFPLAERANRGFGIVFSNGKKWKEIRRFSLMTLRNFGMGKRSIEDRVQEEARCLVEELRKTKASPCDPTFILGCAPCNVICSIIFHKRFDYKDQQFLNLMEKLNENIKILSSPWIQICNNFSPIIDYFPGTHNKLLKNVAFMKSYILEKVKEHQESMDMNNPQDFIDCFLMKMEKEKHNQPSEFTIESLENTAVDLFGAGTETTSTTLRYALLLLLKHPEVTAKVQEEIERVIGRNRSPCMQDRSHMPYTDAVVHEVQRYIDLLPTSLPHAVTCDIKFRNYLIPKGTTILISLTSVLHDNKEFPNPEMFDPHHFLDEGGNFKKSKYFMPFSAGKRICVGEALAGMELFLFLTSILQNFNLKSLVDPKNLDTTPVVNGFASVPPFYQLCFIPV
# Sequence of Cytochrome P450 2C19 (P33261 whole entry): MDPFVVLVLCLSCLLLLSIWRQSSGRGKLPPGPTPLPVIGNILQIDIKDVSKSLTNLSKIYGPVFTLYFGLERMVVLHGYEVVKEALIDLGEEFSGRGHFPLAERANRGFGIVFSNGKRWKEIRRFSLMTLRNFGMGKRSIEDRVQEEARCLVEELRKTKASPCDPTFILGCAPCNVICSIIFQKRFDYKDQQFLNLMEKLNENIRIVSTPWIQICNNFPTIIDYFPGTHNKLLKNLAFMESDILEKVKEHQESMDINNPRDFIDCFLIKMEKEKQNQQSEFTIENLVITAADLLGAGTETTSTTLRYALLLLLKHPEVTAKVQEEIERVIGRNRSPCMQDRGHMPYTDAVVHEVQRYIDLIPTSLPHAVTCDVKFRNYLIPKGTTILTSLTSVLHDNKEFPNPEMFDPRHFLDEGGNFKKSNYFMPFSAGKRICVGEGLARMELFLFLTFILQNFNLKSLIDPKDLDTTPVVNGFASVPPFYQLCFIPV
# Sequence of Serine/threonine-protein kinase Chk2 (O96017 whole entry): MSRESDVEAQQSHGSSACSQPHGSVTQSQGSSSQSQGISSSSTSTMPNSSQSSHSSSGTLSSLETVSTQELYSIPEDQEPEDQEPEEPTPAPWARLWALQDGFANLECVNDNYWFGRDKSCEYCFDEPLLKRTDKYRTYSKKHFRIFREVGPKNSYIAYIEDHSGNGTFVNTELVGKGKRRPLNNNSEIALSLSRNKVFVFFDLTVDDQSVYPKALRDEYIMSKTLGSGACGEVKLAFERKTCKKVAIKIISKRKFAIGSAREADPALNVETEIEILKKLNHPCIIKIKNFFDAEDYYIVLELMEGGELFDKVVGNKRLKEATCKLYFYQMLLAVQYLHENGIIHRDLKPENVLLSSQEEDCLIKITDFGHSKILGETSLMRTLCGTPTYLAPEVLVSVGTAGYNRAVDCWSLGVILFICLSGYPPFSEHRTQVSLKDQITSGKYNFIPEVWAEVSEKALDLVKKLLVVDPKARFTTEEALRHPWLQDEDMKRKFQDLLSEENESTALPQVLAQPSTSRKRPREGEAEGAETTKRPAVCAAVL
# Sequence of Cytochrome P450 2D6 (P10635 whole entry): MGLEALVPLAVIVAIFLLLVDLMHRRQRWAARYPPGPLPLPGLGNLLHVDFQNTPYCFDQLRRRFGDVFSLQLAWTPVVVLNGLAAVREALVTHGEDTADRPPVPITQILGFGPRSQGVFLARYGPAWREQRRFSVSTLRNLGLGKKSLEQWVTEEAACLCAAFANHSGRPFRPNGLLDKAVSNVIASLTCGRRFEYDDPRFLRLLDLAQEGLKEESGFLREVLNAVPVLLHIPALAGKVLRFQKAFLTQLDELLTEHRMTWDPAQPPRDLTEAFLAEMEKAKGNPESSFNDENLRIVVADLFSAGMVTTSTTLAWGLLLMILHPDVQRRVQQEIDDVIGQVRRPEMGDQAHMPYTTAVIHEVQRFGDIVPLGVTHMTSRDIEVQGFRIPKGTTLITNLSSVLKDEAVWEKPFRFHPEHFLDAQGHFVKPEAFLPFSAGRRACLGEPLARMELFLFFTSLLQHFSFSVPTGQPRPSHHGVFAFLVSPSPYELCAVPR
smiles,measurement,setting,value
NS(=O)(=O)c1cccc(-c2n[nH]c3ccccc23)c1,IC50,[1],2.6 µM
same,IC50,[2],1.6 µM
O=c1[nH]cc(F)c(=O)[nH]1 [FLUOROURACIL],inhibition in vivo at 15 mg/kg,[3],46%
CCc1cccc(CC)c1NC(=O)Nc1ccc2[nH]nc(-c3cccc(S(N)(=O)=O)c3)c2c1,IC50,[4],0.13 µM
same,IC50,Aurora kinase B,2.4 µM
same,IC50,[5],0.41 µM
same,IC50,Cytochrome P450 2C19,> 1 µM
same,IC50,Cytochrome P450 3A4 [6],10 µM
same,IC50,Cytochrome P450 3A4 [7],1 µM
same,IC50,Cytochrome P450 2C9,1.7 µM
same,IC50,Cytochrome P450 1A2,> 10 µM
same,IC50,Cytochrome P450 2D6,> 10 µM
same,Papp,[8],< 21 ×10⁻⁶ cm/s
same,solubility,[9],< 0.1 µg/mL
same,IC50,[2],0.0035 µM
same,GI50,[10],> 50 µM
NS(=O)(=O)c1cccc(-c2n[nH]c3ccc(C(=O)N[C@H]4CCc5ccccc54)cc23)c1,Activity,[11],inactive
NCc1cccc(-c2n[nH]c3cccc(Cl)c23)c1,IC50,[1],> 50 µM
NS(=O)(=O)c1cccc(-c2n[nH]c3cccc(Cl)c23)c1,IC50,[1],1.8 µM
same,IC50,[2],1.9 µM
NC(=O)c1cccc(-c2n[nH]c3cccc(Cl)c23)c1,IC50,[1],17 µM
c1ccc(-c2[nH]nc3ccccc23)cc1,inhibition,[12],inactive
same,Activity,[11],inactive
same,IC50,[1],12 µM
O=Cc1ccc2c(-c3cccnc3)n[nH]c2c1,IC50,[1],12 µM
